Data from ChEMBL document CHEMBL4118197, “The discovery and preclinical evaluation of BMS-707035, a potent HIV-1 integrase strand transfer inhibitor” (Bioorg Med Chem Lett, 2018).

Columns and labels:
[1] = molecular target: Human immunodeficiency virus type 1 integrase (Human immunodeficiency virus 1, UniProt Q7ZJM1); assay: Inhibition of HIV1 integrase strand transfer activity
[2] = Clearance in Sprague-Dawley rat at 1 mg/kg, iv after 4 hrs; format: ADME, organism-based; conditions: in vivo
Summary of the method: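 Male Sprague-Dawley rats given 1 mpk IV in PEG400/ethanol (90:10); blood sampled at 5 and 30 min and 1, 2 and 4 h post-dose; clearance from plasma profile.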

[3] = Aqueous solubility of the compound; format: physicochemical
Summary of the method: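 Aqueous solubility measured at pH 2.3, 6.1, 7.3 and 8.5, in µg/mL.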

Human immunodeficiency virus type 1 integrase, sequence (Q7ZJM1 whole entry): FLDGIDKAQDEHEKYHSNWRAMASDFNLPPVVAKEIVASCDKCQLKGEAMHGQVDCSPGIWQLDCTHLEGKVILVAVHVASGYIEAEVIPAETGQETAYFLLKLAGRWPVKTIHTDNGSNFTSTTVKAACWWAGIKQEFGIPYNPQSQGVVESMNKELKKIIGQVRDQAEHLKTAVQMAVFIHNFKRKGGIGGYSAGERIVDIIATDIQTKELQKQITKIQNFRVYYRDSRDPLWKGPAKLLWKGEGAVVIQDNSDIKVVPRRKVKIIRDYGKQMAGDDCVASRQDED

Row | Structure (SMILES) | IC50 [1] | clearance [2] | solubility [3]
1 | CN(C)S(=O)(=O)c1cc(F)ccc1CNC(=O)c1nc2n(c(=O)c1O)CCCC21CCCC1 | 6 nM | – | ≤ 5 µg/mL
2 | CN(C)S(=O)(=O)c1c(CNC(=O)c2nc3n(c(=O)c2O)CCOC3(C)C)ccc(F)c1F | 10 nM | 62 mL/min/kg | –
3 | O=C(NCc1ccc(F)cc1N1CCCCS1(=O)=O)c1nc2n(c(=O)c1O)CCCC21CCCC1 | 5 nM | – | ≤ 5 µg/mL

Now from value to compound:

Row | IC50 [1] | clearance [2] | solubility [3] | Structure (SMILES)
4 | 9 nM | 38 mL/min/kg | – | CC1(C)OCCn2c1nc(C(=O)NCc1ccc(F)cc1N1CCCCS1(=O)=O)c(O)c2=O
5 | 11 nM | 22 mL/min/kg | – | CNC(=O)c1cc(F)ccc1CNC(=O)c1nc2n(c(=O)c1O)CCOC2(C)C
6 | 2 nM | – | – | Cc1cc(F)ccc1CNC(=O)c1nc2n(c(=O)c1O)CCOC2(C)C
7 | 5 nM | 29 mL/min/kg | – | CC1(C)OCCn2c1nc(C(=O)NCc1ccc(F)cc1N1CCOCC1)c(O)c2=O
8 | 6 nM | 6.9 mL/min/kg | – | CC1(C)OCCn2c1nc(C(=O)NCc1ccc(F)cc1S(C)(=O)=O)c(O)c2=O
